In publication PMC5352491 (ACS chemical neuroscience, 2016):
“Also recorded” adds a separate entry of the source. Like-named read-outs stand apart in the source and are kept apart here.

What was measured:
[1] = biological target: human δ opioid receptor (δ-OR) (Homo sapiens, UniProt P41143); test: calcium mobilization assay, δ-OR agonist activity; format: cell-based; conditions: for δ-OR agonist activity in HTS of extract / LC-MS fractions: approximately 20.0 μg/mL, DPDPE control 100 nM; for activity at δ-OR (agonist or antagonist): up to 50.0 μM
Sequence of human δ opioid receptor (δ-OR) (P41143 whole entry): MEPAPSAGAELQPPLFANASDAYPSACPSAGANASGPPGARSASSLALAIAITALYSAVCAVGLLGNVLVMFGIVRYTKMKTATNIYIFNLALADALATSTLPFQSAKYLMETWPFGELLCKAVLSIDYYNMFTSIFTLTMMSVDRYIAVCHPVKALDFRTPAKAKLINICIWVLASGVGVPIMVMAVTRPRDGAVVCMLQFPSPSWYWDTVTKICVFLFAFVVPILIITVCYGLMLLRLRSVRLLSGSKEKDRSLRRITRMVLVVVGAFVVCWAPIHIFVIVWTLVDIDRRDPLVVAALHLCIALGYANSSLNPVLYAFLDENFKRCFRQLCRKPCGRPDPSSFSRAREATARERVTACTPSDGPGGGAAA

[2] = biological target: human μ opioid receptor (μ-OR) (Homo sapiens, UniProt P35372); test: cell-based; format: cell-based
Sequence of human μ opioid receptor (μ-OR) (P35372 whole entry): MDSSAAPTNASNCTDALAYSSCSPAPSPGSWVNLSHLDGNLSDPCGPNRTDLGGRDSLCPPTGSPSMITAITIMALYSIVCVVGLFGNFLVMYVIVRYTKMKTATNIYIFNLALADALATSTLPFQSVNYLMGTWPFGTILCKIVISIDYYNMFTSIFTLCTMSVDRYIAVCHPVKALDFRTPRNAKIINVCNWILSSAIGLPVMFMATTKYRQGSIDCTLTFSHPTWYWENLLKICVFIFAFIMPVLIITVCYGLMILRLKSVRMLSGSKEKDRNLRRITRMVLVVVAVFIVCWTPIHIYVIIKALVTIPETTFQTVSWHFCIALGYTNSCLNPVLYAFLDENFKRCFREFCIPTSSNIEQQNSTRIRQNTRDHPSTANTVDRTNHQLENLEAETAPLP

μ-OR [3] = test: fluorescent endocytosis assay; format: cell-based; conditions: 30 min; DAMGO 1 μM, others 10 μM
μ-OR [4] = test: biotin protection endocytosis assay; format: cell-based; conditions: 10 μM each, 30 min
δ-KO C57BL/6 mice [5] = conditions: mouse, in vivo, ip, 40 mg/kg
WT C57BL/6 mice [6] = test: forced swim test, wild type mice; format: in vivo; conditions: 40 mg/kg ip; for antidepressant-like activity in forced swim test: p = 0.003 vs saline, 40 mg/kg
Method in brief: (§1)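 Male C57BL/6 mice (wild type or δ-OR knockout littermates, 8–10 weeks, 9 per group) on a 12-h reversed light/dark cycle, tested in the dark phase after 2 h room habituation. Given saline vehicle or test compound (40 mg/kg ip), then placed in a water cylinder (30 cm diameter, 22–24 cm deep, 36.0 ± 0.2 °C) for 6 min. Video recorded; seconds immobile scored.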

WT C57BL/6 mice [7] = conditions: unknown target; cited from earlier work
δ-KO C57BL/6 mice [8] = test: forced swim test, δ-OR knockout mice; format: in vivo; conditions: 40 mg/kg ip, p = 0.20 vs saline
Method in brief: as §1

WT C57BL/6 mice [9] = conditions: mouse, in vivo, ip, 40 mg/kg
human μ-OR [10] = biological target: T1, human μ-OR (Homo sapiens, UniProt P35372); test: cell-based; conditions: HEK-293T, read-out: β-arrestin-2 Emax (%)
Target sequence in this assay (P35372 whole entry): as above
Target sequence in this assay (P32121 whole entry partner): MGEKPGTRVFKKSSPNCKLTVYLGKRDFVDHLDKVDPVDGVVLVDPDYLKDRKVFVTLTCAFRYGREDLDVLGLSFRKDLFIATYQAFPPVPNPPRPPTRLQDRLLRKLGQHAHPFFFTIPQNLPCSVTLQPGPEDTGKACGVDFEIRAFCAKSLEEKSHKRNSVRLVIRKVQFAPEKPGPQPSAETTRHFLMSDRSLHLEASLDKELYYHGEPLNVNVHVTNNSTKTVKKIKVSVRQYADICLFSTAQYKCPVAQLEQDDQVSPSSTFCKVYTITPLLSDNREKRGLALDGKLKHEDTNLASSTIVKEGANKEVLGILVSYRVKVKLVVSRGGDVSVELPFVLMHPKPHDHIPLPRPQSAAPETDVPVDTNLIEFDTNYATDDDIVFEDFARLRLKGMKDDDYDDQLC

κ-OR = κ-OR (Homo sapiens, UniProt P41145); test: κ-OR agonist/antagonist screen; format: cell-based; conditions: up to 50.0 μM
Sequence of κ-OR (P41145 whole entry): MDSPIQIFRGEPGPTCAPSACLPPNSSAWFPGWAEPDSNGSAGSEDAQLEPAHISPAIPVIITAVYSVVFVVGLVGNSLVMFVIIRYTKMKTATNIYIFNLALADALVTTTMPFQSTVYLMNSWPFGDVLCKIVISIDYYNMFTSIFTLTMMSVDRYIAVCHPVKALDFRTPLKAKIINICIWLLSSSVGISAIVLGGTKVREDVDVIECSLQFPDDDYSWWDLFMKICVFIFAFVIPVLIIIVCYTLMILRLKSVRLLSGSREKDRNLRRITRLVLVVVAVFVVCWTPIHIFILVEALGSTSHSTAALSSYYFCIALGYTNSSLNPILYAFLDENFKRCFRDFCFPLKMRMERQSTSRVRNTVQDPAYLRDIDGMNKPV

human μ-OR [11] = biological target: T1, human μ-OR; test: cell-based; conditions: HEK-293T, read-out: Gi Emax(%)
Target sequence in this assay (P35372 whole entry): as the sequence (P35372 whole entry) above

HEK 293T cells = test: toxicity seen in the β-arrestin-2 recruitment assay; format: cell-based; conditions: cells of the β-arrestin-2 dose-response

## COc1cc2ccnc3c2c(c1O)NC=C3 [9-demethyl aaptamine (11), 9-demethyl aaptamine]
[1]
  δ-OR agonist activity in HTS of extract / LC-MS fractions: measurable δ-OR agonist activity
[2]
  μ-OR agonist activity in HTS of extract / LC-MS fractions: very weak partial agonism
[2]; read-out: EC50 μ-OR
  EC50: 6.03 ± 1.2 µM

## O=C1c2ccccc2-[n+]2ccc3c([nH]c4cc(Br)ccc43)c21 [10 bromofascaplysin (18), 10 bromofascaplysin]
[2]; read-out: EC50 μ-OR
  EC50: 4.2 ± 3.7 µM

## C[C@@H](NC(=O)[C@@H](N)Cc1ccc(O)cc1)C(=O)NCC(=O)N(C)[C@@H](Cc1ccccc1)C(=O)NCCO [DAMGO (6), DAMGO]
μ-OR [3]
  μ-OR endocytosis by immunofluorescence: also promoted endocytosis; also recorded: promoted μ-OR endocytosis
μ-OR [4]
  μ-OR endocytosis, biotin protection assay: promoted significant endocytosis
μ-OR [4]; listed as DAMGO
  μ-OR endocytosis, biotin protection assay: promoted μ-OR endocytosis

## COc1cc2ccnc3c2c(c1OC)NC=C3 [aaptamine (10), aaptamine]
[1]
  EC50: 5.1 ± 0.2 µM
δ-KO C57BL/6 mice [5]
  effect on general locomotion: no effect on general locomotion
WT C57BL/6 mice [6]; listed as Aaptamine
  antidepressant-like activity in forced swim test: showed antidepressant-like activity in WT
WT C57BL/6 mice [6]; listed as aaptamine
  antidepressant-like activity in forced swim test: showed antidepressant-like activity
WT C57BL/6 mice [6]; saline ~30 s
  time immobile in forced swim test (average): ~ 10 s
WT C57BL/6 mice [7]
  effect on immobility time in forced swim test: significant effect on the immobility time
δ-KO C57BL/6 mice [8]; listed as Aaptamine
  effect in forced swim test: antidepressant-like activity in WT but not δ-KO mice
δ-KO C57BL/6 mice [8]; listed as aaptamine
  effect in forced swim test: no effect
WT C57BL/6 mice [9]
  effect on general locomotion: no effect on general locomotion
[2]
  EC50: 10.1 ± 1.4 µM

## COC1=Cc2ccnc3ccnc(c23)C1=O [demethyl (oxy) –aaptamine (12), demethyl (oxy) –aaptamine]
[1]
  δ-OR agonist activity in HTS of extract / LC-MS fractions: measurable δ-OR agonist activity
[2]
  μ-OR agonist activity in HTS of extract / LC-MS fractions: very weak partial agonism
[2]; read-out: EC50 μ-OR
  EC50: 4.1 ± 1.2 µM

## O=C1c2ccccc2-[n+]2ccc3c([nH]c4ccccc43)c21 [fascaplysin (17), fascaplysin]
Human μ-OR [10]
  Emax: 78%
κ-OR
  activity at κ-OR (agonist or antagonist): no significant agonist or antagonist activity
[1]
  activity at δ-OR (agonist or antagonist): no significant agonist or antagonist activity
μ-OR [3]
  μ-OR endocytosis by immunofluorescence: promoted substantial endocytosis; also recorded: promoted μ-OR endocytosis
Human μ-OR [11]
  Emax: 111%
HEK 293T cells
  toxic concentration: higher than 50 μM
[2]
  EC50: 6.3 ± 0.2 µM
[2]; read-out: Emax at the μ-OR
  Emax: 100%
μ-OR [4]
  μ-OR endocytosis, biotin protection assay: promoted substantial endocytosis; also recorded: promoted μ-OR endocytosis

## CCC(=O)C(CC(C)N(C)C)(c1ccccc1)c1ccccc1 (centres unmarked) [methadone (S6), methadone]
μ-OR [3]
  μ-OR endocytosis by immunofluorescence: also promoted endocytosis; also recorded: promoted μ-OR endocytosis
μ-OR [4]
  μ-OR endocytosis, biotin protection assay: promoted significant endocytosis; also recorded: promoted μ-OR endocytosis

## CN1CC[C@]23c4c5ccc(O)c4O[C@H]2[C@@H](O)C=C[C@H]3[C@H]1C5 [morphine (1), morphine]
μ-OR [3]
  μ-OR endocytosis by immunofluorescence: did not promote significant endocytosis
μ-OR [4]
  μ-OR endocytosis, biotin protection assay: induced no significant endocytosis

## CNc1c2c(c3nc4ccccc4c4c3c1N=C4)NCCC2=O [plakinidine A (19), plakinidine A]
[1]
  activity at δ-OR (agonist or antagonist): not active
[2]
  activity at μ-OR (agonist or antagonist): not active

## CC(C)c1c2c(c3nc4ccccc4c4c3c1N=C4)NCCC2=O [plakinidine B (20), plakinidine B]
[1]
  activity at δ-OR (agonist or antagonist): not active
[2]
  activity at μ-OR (agonist or antagonist): not active

## mitragynine [mitragynine (21)]
μ-OR [3]
  μ-OR endocytosis by immunofluorescence: did not promote receptor endocytosis
